Measurements published in ChEMBL document CHEMBL1649446, “Comparative antipneumococcal activities of sulopenem and other drugs” (2009).
Values after ≈ are worked out from the molar mass of the structure shown.

Columns and labels:
Type in all cases: functional
[1] = system: Streptococcus pneumoniae; experiment: Antimicrobial activity against Streptococcus pneumoniae 12 by time-kill analysis
In short: (§1)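 Time-kill in cation-adjusted Mueller-Hinton broth with 5% lysed horse blood; inocula 5 × 105 to 5 × 10^6 CFU/ml; drugs at MIC, 2× and 4× MIC; 35°C shaking water bath; viable counts at 0, 3, 6, 12, 24 h. Bactericidal = ≥3 log10 CFU/ml (99.9%) drop from original inoculum; 90%/99%/99.9% killing scored per strain.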

[2] = system: Streptococcus pneumoniae; experiment: Antimicrobial activity against Streptococcus pneumoniae 2 by time-kill analysis; in short: as §1
[3] = system: Streptococcus pneumoniae; experiment: Antimicrobial activity against Streptococcus pneumoniae isolate 3260 by agar dilution method
[4] = system: Streptococcus pneumoniae; experiment: Antimicrobial activity against Streptococcus pneumoniae 19A by agar dilution method
In short: (§2)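 Agar dilution MIC on Mueller-Hinton agar with 5% sheep blood, inocula 10^4 CFU/spot; amoxicillin-clavulanate combined 1:2; S. pneumoniae ATCC 49619 quality control each run.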

[5] = system: Streptococcus pneumoniae; experiment: Antimicrobial activity against Streptococcus pneumoniae isolate 2688 by agar dilution method; in short: as §2
[6] = system: Streptococcus pneumoniae; experiment: Antimicrobial activity against Streptococcus pneumoniae isolate 3455 by agar dilution method
[7] = system: Streptococcus pneumoniae; experiment: Antimicrobial activity against Streptococcus pneumoniae isolate 1146 by agar dilution method; in short: as §2
[8] = system: Streptococcus pneumoniae; experiment: Antimicrobial activity against Streptococcus pneumoniae isolate 3346 by agar dilution method
[9] = system: Streptococcus pneumoniae; experiment: Antimicrobial activity against Streptococcus pneumoniae isolate 1384 by agar dilution method; in short: as §2
[10] = system: Streptococcus pneumoniae; experiment: Antimicrobial activity against Streptococcus pneumoniae isolate 1394 by agar dilution method
[11] = system: Streptococcus pneumoniae; experiment: Antimicrobial activity against Streptococcus pneumoniae isolate 3458 by agar dilution method
[12] = system: Streptococcus pneumoniae; experiment: Antimicrobial activity against Streptococcus pneumoniae isolate 4755 by agar dilution method; in short: as §2
[13] = system: Streptococcus pneumoniae; experiment: Antimicrobial activity against Streptococcus pneumoniae isolate 24 by agar dilution method
[14] = system: Streptococcus pneumoniae; experiment: Antimicrobial activity against penicillin-susceptible Streptococcus pneumoniae by agar dilution method
[15] = system: Streptococcus pneumoniae; experiment: Antimicrobial activity against Streptococcus pneumoniae 10 by time-kill analysis; in short: as §1
[16] = system: Streptococcus pneumoniae; experiment: Antimicrobial activity against Streptococcus pneumoniae isolate 3791 by agar dilution method; in short: as §2
[17] = system: Streptococcus pneumoniae; experiment: Antimicrobial activity against Streptococcus pneumoniae isolate 2686 by agar dilution method; in short: as §2
[18] = system: Streptococcus pneumoniae; experiment: Antimicrobial activity against Streptococcus pneumoniae isolate 37 by agar dilution method; in short: as §2
[19] = system: Streptococcus pneumoniae; experiment: Antimicrobial activity against Streptococcus pneumoniae isolate 1564 by agar dilution method
[20] = system: Streptococcus pneumoniae; experiment: Antimicrobial activity against Streptococcus pneumoniae 7 by time-kill analysis; in short: as §1
[21] = system: Streptococcus pneumoniae; experiment: Antimicrobial activity against penicillin-intermediate Streptococcus pneumoniae by agar dilution method
[22] = system: Streptococcus pneumoniae; experiment: Antimicrobial activity against Streptococcus pneumoniae isolate 3263 by agar dilution method
[23] = system: Streptococcus pneumoniae; experiment: Antimicrobial activity against Streptococcus pneumoniae isolate 2617 by agar dilution method; in short: as §2
[24] = system: Streptococcus pneumoniae; experiment: Antimicrobial activity against Streptococcus pneumoniae 9 by time-kill analysis
In short: (§3)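 Time-kill in cation-adjusted Mueller-Hinton broth with 5% lysed horse blood; inocula 5 × 105 to 5 × 10^6 CFU/ml; drugs at MIC, 2× and 4× MIC; 35°C shaking water bath; viable counts at 0, 3, 6, 12 and 24 h. Bactericidal if ≥3 log10 CFU/ml (99.9%) reduction from original inoculum; 90% and 99% killing also scored.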

[25] = system: Streptococcus pneumoniae; experiment: Antimicrobial activity against Streptococcus pneumoniae 8 by time-kill analysis; in short: as §1
[26] = system: Streptococcus pneumoniae; experiment: Antimicrobial activity against Streptococcus pneumoniae isolate 1397 by agar dilution method; in short: as §2
[27] = system: Streptococcus pneumoniae; experiment: Antimicrobial activity against Streptococcus pneumoniae isolate 3587 by agar dilution method
[28] = system: Streptococcus pneumoniae; experiment: Antimicrobial activity against Streptococcus pneumoniae 5 by time-kill analysis; in short: as §3
[29] = system: Streptococcus pneumoniae; experiment: Antimicrobial activity against Streptococcus pneumoniae isolate 3275 by agar dilution method; in short: as §2
[30] = system: Streptococcus pneumoniae; experiment: Antimicrobial activity against Streptococcus pneumoniae isolate 1424 by agar dilution method; in short: as §2
[31] = system: Streptococcus pneumoniae; experiment: Antimicrobial activity against Streptococcus pneumoniae isolate 3412 by agar dilution method; in short: as §2
[32] = system: Streptococcus pneumoniae; experiment: Antimicrobial activity against penicillin-resistant Streptococcus pneumoniae by agar dilution method; in short: as §2
[33] = system: Streptococcus pneumoniae; experiment: Antimicrobial activity against Streptococcus pneumoniae isolate 33 by agar dilution method; in short: as §2
[34] = system: Streptococcus pneumoniae; experiment: Antimicrobial activity against Streptococcus pneumoniae isolate 3681 by agar dilution method; in short: as §2
[35] = system: Streptococcus pneumoniae; experiment: Antimicrobial activity against Streptococcus pneumoniae isolate 3282 by agar dilution method
[36] = system: Streptococcus pneumoniae; experiment: Antimicrobial activity against Streptococcus pneumoniae isolate 4747 by agar dilution method; in short: as §2
[37] = system: Streptococcus pneumoniae; experiment: Antimicrobial activity against Streptococcus pneumoniae isolate 3481 by agar dilution method; in short: as §2
[38] = system: Streptococcus pneumoniae; experiment: Antimicrobial activity against Streptococcus pneumoniae 4 by time-kill analysis; in short: as §1
[39] = system: Streptococcus pneumoniae; experiment: Antimicrobial activity against Streptococcus pneumoniae isolate 1147 by agar dilution method; in short: as §2
[40] = system: Streptococcus pneumoniae; experiment: Antimicrobial activity against Streptococcus pneumoniae 1 by time-kill analysis; in short: as §3
[41] = system: Streptococcus pneumoniae; experiment: Antimicrobial activity against Streptococcus pneumoniae isolate 2874 by agar dilution method; in short: as §2
[42] = system: Streptococcus pneumoniae; experiment: Antimicrobial activity against Streptococcus pneumoniae isolate 1055 by agar dilution method
[43] = system: Streptococcus pneumoniae; experiment: Antimicrobial activity against Streptococcus pneumoniae 3 by time-kill analysis; in short: as §1
[44] = system: Streptococcus pneumoniae; experiment: Antimicrobial activity against Streptococcus pneumoniae isolate 2880 by agar dilution method; in short: as §2
[45] = system: Streptococcus pneumoniae; experiment: Antimicrobial activity against Streptococcus pneumoniae 6 by time-kill analysis; in short: as §1
[46] = system: Streptococcus pneumoniae; experiment: Antimicrobial activity against Streptococcus pneumoniae isolate 3374 by agar dilution method; in short: as §2
[47] = system: Streptococcus pneumoniae; experiment: Antimicrobial activity against Streptococcus pneumoniae 11 by time-kill analysis; in short: as §1

COCC1=C(C(=O)O)N2C(=O)[C@@H](NC(=O)/C(=N\OC)c3csc(N)n3)[C@H]2SC1 [CEFPODOXIME]
MIC [1]: 2 µg/mL (≈ 4.68 µM) | MIC [2]: 0.016 µg/mL (≈ 0.0374 µM) | MIC [3]: 2 µg/mL (≈ 4.68 µM) | MIC50 [4]: 8 µg/mL (≈ 18.7 µM) | MIC90 [4]: 8 µg/mL (≈ 18.7 µM) | MIC [5]: 32 µg/mL (≈ 74.9 µM) | MIC [6]: 4 µg/mL (≈ 9.36 µM) | MIC [7]: 8 µg/mL (≈ 18.7 µM) | MIC [8]: 4 µg/mL (≈ 9.36 µM) | MIC [9]: 4 µg/mL (≈ 9.36 µM) | MIC [10]: 8 µg/mL (≈ 18.7 µM) | MIC [11]: 4 µg/mL (≈ 9.36 µM) | MIC [12]: 4 µg/mL (≈ 9.36 µM) | MIC [13]: 2 µg/mL (≈ 4.68 µM) | MIC [14]: 0.03 µg/mL (≈ 0.0702 µM) | MIC50 [14]: 0.03 µg/mL (≈ 0.0702 µM) | MIC90 [14]: 0.06 µg/mL (≈ 0.14 µM) | MIC [15]: 0.25 µg/mL (≈ 0.585 µM) | MIC [16]: 4 µg/mL (≈ 9.36 µM) | MIC [17]: 8 µg/mL (≈ 18.7 µM) | MIC [18]: 4 µg/mL (≈ 9.36 µM) | MIC [19]: 32 µg/mL (≈ 74.9 µM) | MIC [20]: 4 µg/mL (≈ 9.36 µM) | MIC50 [21]: 0.25 µg/mL (≈ 0.585 µM) | MIC90 [21]: 2 µg/mL (≈ 4.68 µM) | MIC [22]: 4 µg/mL (≈ 9.36 µM) | MIC [23]: 2 µg/mL (≈ 4.68 µM) | MIC [24]: 0.25 µg/mL (≈ 0.585 µM) | MIC [25]: 4 µg/mL (≈ 9.36 µM) | MIC [26]: 4 µg/mL (≈ 9.36 µM) | MIC [27]: 4 µg/mL (≈ 9.36 µM) | MIC [28]: 8 µg/mL (≈ 18.7 µM) | MIC [29]: 1 µg/mL (≈ 2.34 µM) | MIC [30]: 4 µg/mL (≈ 9.36 µM) | MIC [31]: 4 µg/mL (≈ 9.36 µM) | MIC50 [32]: 4 µg/mL (≈ 9.36 µM) | MIC90 [32]: 8 µg/mL (≈ 18.7 µM) | MIC [33]: 4 µg/mL (≈ 9.36 µM) | MIC [34]: 4 µg/mL (≈ 9.36 µM) | MIC [35]: 2 µg/mL (≈ 4.68 µM) | MIC [36]: 2 µg/mL (≈ 4.68 µM) | MIC [37]: 4 µg/mL (≈ 9.36 µM) | MIC [38]: 8 µg/mL (≈ 18.7 µM) | MIC [39]: 8 µg/mL (≈ 18.7 µM) | MIC [40]: 0.03 µg/mL (≈ 0.0702 µM) | MIC [41]: 4 µg/mL (≈ 9.36 µM) | MIC [42]: 2 µg/mL (≈ 4.68 µM) | MIC [43]: 0.5 µg/mL (≈ 1.17 µM) | MIC [44]: 2 µg/mL (≈ 4.68 µM) | MIC [45]: 0.5 µg/mL (≈ 1.17 µM) | MIC [46]: 4 µg/mL (≈ 9.36 µM) | MIC [47]: 4 µg/mL (≈ 9.36 µM)

C[C@@H](O)[C@H]1C(=O)N2C(C(=O)O)=C(S[C@@H]3CN[C@H](C(=O)N(C)C)C3)[C@H](C)[C@H]12 [MEROPENEM]
MIC [1]: 0.5 µg/mL (≈ 1.3 µM) | MIC [2]: 0.008 µg/mL (≈ 0.0209 µM) | MIC [3]: 0.25 µg/mL (≈ 0.652 µM) | MIC50 [4]: 1 µg/mL (≈ 2.61 µM) | MIC90 [4]: 1 µg/mL (≈ 2.61 µM) | MIC [5]: 0.5 µg/mL (≈ 1.3 µM) | MIC [6]: 1 µg/mL (≈ 2.61 µM) | MIC [7]: 1 µg/mL (≈ 2.61 µM) | MIC [8]: 0.25 µg/mL (≈ 0.652 µM) | MIC [9]: 0.25 µg/mL (≈ 0.652 µM) | MIC [10]: 0.5 µg/mL (≈ 1.3 µM) | MIC [11]: 1 µg/mL (≈ 2.61 µM) | MIC [12]: 0.25 µg/mL (≈ 0.652 µM) | MIC [13]: 0.5 µg/mL (≈ 1.3 µM) | MIC50 [14]: 0.016 µg/mL (≈ 0.0417 µM) | MIC90 [14]: 0.016 µg/mL (≈ 0.0417 µM) | MIC [15]: 0.06 µg/mL (≈ 0.156 µM) | MIC [16]: 0.25 µg/mL (≈ 0.652 µM) | MIC [17]: 0.5 µg/mL (≈ 1.3 µM) | MIC [18]: 1 µg/mL (≈ 2.61 µM) | MIC [19]: 0.125 µg/mL (≈ 0.326 µM) | MIC [20]: 1 µg/mL (≈ 2.61 µM) | MIC50 [21]: 0.06 µg/mL (≈ 0.156 µM) | MIC90 [21]: 0.25 µg/mL (≈ 0.652 µM) | MIC [22]: 0.25 µg/mL (≈ 0.652 µM) | MIC [23]: 0.25 µg/mL (≈ 0.652 µM) | MIC [24]: 0.12 µg/mL (≈ 0.313 µM) | MIC [25]: 1 µg/mL (≈ 2.61 µM) | MIC [26]: 0.5 µg/mL (≈ 1.3 µM) | MIC [27]: 0.5 µg/mL (≈ 1.3 µM) | MIC [28]: 2 µg/mL (≈ 5.22 µM) | MIC [29]: 0.125 µg/mL (≈ 0.326 µM) | MIC [30]: 0.5 µg/mL (≈ 1.3 µM) | MIC [31]: 0.25 µg/mL (≈ 0.652 µM) | MIC50 [32]: 0.5 µg/mL (≈ 1.3 µM) | MIC90 [32]: 0.5 µg/mL (≈ 1.3 µM) | MIC [33]: 1 µg/mL (≈ 2.61 µM) | MIC [34]: 0.25 µg/mL (≈ 0.652 µM) | MIC [35]: 0.25 µg/mL (≈ 0.652 µM) | MIC [36]: 0.25 µg/mL (≈ 0.652 µM) | MIC [37]: 0.25 µg/mL (≈ 0.652 µM) | MIC [38]: 0.5 µg/mL (≈ 1.3 µM) | MIC [39]: 2 µg/mL (≈ 5.22 µM) | MIC [40]: 0.016 µg/mL (≈ 0.0417 µM) | MIC [41]: 1 µg/mL (≈ 2.61 µM) | MIC [42]: 0.5 µg/mL (≈ 1.3 µM) | MIC [43]: 0.25 µg/mL (≈ 0.652 µM) | MIC [44]: 0.5 µg/mL (≈ 1.3 µM) | MIC [45]: 0.12 µg/mL (≈ 0.313 µM) | MIC [46]: 0.25 µg/mL (≈ 0.652 µM) | MIC [47]: 1 µg/mL (≈ 2.61 µM)
